What was measured:
[1] = tested on: Mus musculus; experiment: Maximal proliferation induced in the presence of the mitogen-Concanavalin A (stimulated blastogenesis) in mice cells dosed at 5 ug/mL; format: functional; set-up: unit not given here
Procedure, shortened: (§1)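 Splenocytes from female DBA/2 mice, 6–9 weeks old; red cells lysed with cold 0.17 M NH₄Cl. Cells plated at 5 × 10⁶ cells/mL in RPMI 1640 with 5% FCS, with compound (5–80 μg/mL range) and Con A, PWM or PHA at a batch-optimized concentration. Cultured 72 h at 37 °C, 5% CO₂, with [³H]thymidine for the final 24 h, read by scintillation. Triplicate wells; mean ± SD of three cultures.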

[2] = species: Mus musculus; experiment: Maximal proliferation induced by the test compound in the presence of the mitogen-PHA ( stimulated blastogenesis) in Mice cells at a dose of 7.5 ug/mL; format: functional; procedure, shortened: as §1
[3] = species: Mus musculus; experiment: Proliferation induced by the mitogen alone-PHA (control blastogenesis), in Mice cells at a dose of 7.5 ug/mL; format: functional; procedure, shortened: as §1
[4] = tested on: Mus musculus; experiment: Proliferation induced by the mitogen alone-Concanavalin A (control blastogenesis), in mice cells dosed at 5 ug/mL; format: functional; set-up: unit not given here; procedure, shortened: as §1
[5] = tested on: Mus musculus; experiment: […] induction of Thyl+ antigen expression on murine bone marrow cells at the concentration of 3.2 uM(Fraction B).(treated); format: functional
Procedure, shortened: (§2)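 Bone marrow from female C57 BL/6 mice, 5–8 weeks old, separated on a discontinuous BSA gradient. Fraction A (lowest density) and fraction B (next lowest) resuspended at 10⁶ cells/mL in HBSS with 5% BSA. Cells incubated 24 h with one compound concentration, then stained directly with FITC anti-Thy1 and counted by epifluorescence microscopy. % Thy1⁺ cells recorded for treated and control cultures.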

[6] = tested on: Mus musculus; experiment: Percent of Thyl+ positive cells / spleen x 10 e6 in nude mice (in vivo); format: functional
Procedure, shortened: (§3)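 Female nu/nu mice, 6–9 weeks old, dosed by gastric tube in 0.2 mL 2% arabic gum with 0.1% Tween-80; controls received vehicle only. Spleens taken 24 h later and splenocytes prepared. Thy1⁺ cells counted by direct FITC anti-Thy1 staining under epifluorescence. Five animals per group, mean ± SD.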

[7] = species: Mus musculus; experiment: Maximal proliferation induced in the presence of the mitogen-PHA ( stimulated blastogenesis) in Mice cells at a dose of 10 ug/mL
[8] = tested on: Mus musculus; experiment: […] induction of Thyl+ antigen expression on murine bone marrow cells at the concentration of 3.2 uM(Fraction B).(Control group); format: functional; procedure, shortened: as §2
[9] = tested on: Mus musculus; experiment: Percent of restoration in nude mice (in vivo); format: functional; procedure, shortened: as §3
[10] = tested on: Mus musculus; experiment: […] induction of Thyl+ antigen expression on murine bone marrow cells at the concentration of 3.2 uM(Fraction A).(Control group); format: functional; procedure, shortened: as §2
[11] = species: Mus musculus; experiment: Proliferation induced by the mitogen alone-PWM (control blastogenesis), in Mice cells at a dose of 10 ug/mL; format: functional; set-up: unit not given here; procedure, shortened: as §1
[12] = tested on: Mus musculus; experiment: Percent of Thyl+ positive cells, in nude mice (in vivo); format: functional; procedure, shortened: as §3
[13] = species: Mus musculus; experiment: Maximal proliferation induced in the presence of the mitogen-PWM ( stimulated blastogenesis) in Mice cells at a dose of 10 ug/mL; format: functional; set-up: unit not given here; procedure, shortened: as §1
[14] = tested on: Mus musculus; experiment: Percent of restoration of T- cell markers in nude mice (in vivo); format: functional; procedure, shortened: as §3
[15] = tested on: Mus musculus; experiment: […] induction of Thyl+ antigen expression on murine bone marrow cells at the concentration of 3.2 uM(Fraction A).(treated); format: functional; procedure, shortened: as §2
[16] = species: Mus musculus; experiment: Proliferation induced by the mitogen alone-PHA (control blastogenesis), in Mice cells at a dose of 5 ug/mL; format: functional; set-up: unit not given here; procedure, shortened: as §1
[17] = tested on: Mus musculus; experiment: […] induction of Thyl+ antigen expression on murine bone marrow cells at the concentration of 2.9 uM(Fraction B).(treated); format: functional; procedure, shortened: as §2
[18] = tested on: Mus musculus; experiment: […] induction of Thyl+ antigen expression on murine bone marrow cells at the concentration of 2.9 uM(Fraction A).(treated); format: functional; procedure, shortened: as §2
[19] = tested on: Mus musculus; experiment: […] induction of Thyl+ antigen expression on murine bone marrow cells at the concentration of 2.9 uM(Fraction B).(Control group); format: functional; procedure, shortened: as §2
[20] = species: Mus musculus; experiment: Maximal proliferation induced in the presence of the mitogen-PWM ( stimulated blastogenesis) in Mice cells at a dose of 40 ug/mL; format: functional; set-up: unit not given here; procedure, shortened: as §1
[21] = species: Mus musculus; experiment: Proliferation induced by the mitogen alone-PWM (control blastogenesis), in Mice cells at a dose of 40 ug/mL; format: functional; set-up: unit not given here
Procedure, shortened: (§4)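 Splenocytes from female DBA/2 mice aged 6–9 weeks, red cells lysed with cold 0.17 M NH4Cl, cultured at 5 × 10⁶ cells/mL in RPMI 1640 with 5% FCS. Pokeweed mitogen added at a batch-adjusted optimal level, 72 h at 37 °C, 5% CO2. [³H]thymidine pulse for the final 24 h, then scintillation counting. Triplicates; mean ± SD of three cultures.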

[22] = tested on: Mus musculus; experiment: […] induction of Thyl+ antigen expression on murine bone marrow cells at the concentration of 2.9 uM(Fraction A).(Control group); format: functional; procedure, shortened: as §2
[23] = species: Mus musculus; experiment: Maximal proliferation induced in the presence of the mitogen-PWM ( stimulated blastogenesis) in Mice cells at a dose of 80 ug/mL; format: functional; set-up: unit not given here; procedure, shortened: as §1
[24] = species: Mus musculus; experiment: Proliferation induced by the mitogen alone-PWM (control blastogenesis), in Mice cells at a dose of 80 ug/mL; format: functional; set-up: unit not given here; procedure, shortened: as §4
[25] = species: Mus musculus; experiment: Maximal proliferation induced by the test compound in the presence of the mitogen-PWM ( stimulated blastogenesis) in Mice cells at a dose of 20 ug/mL; format: functional; procedure, shortened: as §1
[26] = species: Mus musculus; experiment: Proliferation induced by the mitogen alone-PWM (control blastogenesis), in Mice cells at a dose of 20 ug/mL; format: functional; procedure, shortened: as §1
[27] = tested on: Mus musculus; experiment: […] induction of Thyl+ antigen expression on murine bone marrow cells at the concentration of 3 uM(Fraction A).(Control group); format: functional; procedure, shortened: as §2
[28] = tested on: Mus musculus; experiment: […] induction of Thyl+ antigen expression on murine bone marrow cells at the concentration of 3 uM(Fraction B).(treated); format: functional; procedure, shortened: as §2
[29] = tested on: Mus musculus; experiment: […] induction of Thyl+ antigen expression on murine bone marrow cells at the concentration of 3 uM(Fraction B).(Control group); format: functional; procedure, shortened: as §2
[30] = tested on: Mus musculus; experiment: […] induction of Thyl+ antigen expression on murine bone marrow cells at the concentration of 3 uM(Fraction A).(treated); format: functional; procedure, shortened: as §2
[31] = tested on: Mus musculus; experiment: […] induction of Thyl+ antigen expression on murine bone marrow cells (Fraction A).(Treated); format: functional; procedure, shortened: as §2
[32] = tested on: Mus musculus; experiment: […] induction of Thyl+ antigen expression on murine bone marrow cells (Fraction A).(Control group); format: functional; procedure, shortened: as §2
[33] = tested on: Mus musculus; experiment: […] induction of Thyl+ antigen expression on murine bone marrow cells (Fraction B).(Control group); format: functional; procedure, shortened: as §2
[34] = tested on: Mus musculus; experiment: […] induction of Thyl+ antigen expression on murine bone marrow cells (Fraction B).(Treated); format: functional; procedure, shortened: as §2
[35] = tested on: Mus musculus; experiment: […] induction of Thyl+ antigen expression on murine bone marrow cells at the concentration of 2.6 uM(Fraction B).(treated); format: functional; procedure, shortened: as §2
[36] = tested on: Mus musculus; experiment: […] induction of Thyl+ antigen expression on murine bone marrow cells at the concentration of 2.6 uM(Fraction A).(Control group); format: functional; procedure, shortened: as §2
[37] = tested on: Mus musculus; experiment: […] induction of Thyl+ antigen expression on murine bone marrow cells at the concentration of 2.6 uM(Fraction B).(Control group); format: functional; procedure, shortened: as §2
[38] = tested on: Mus musculus; experiment: […] induction of Thyl+ antigen expression on murine bone marrow cells at the concentration of 2.6 uM(Fraction A).(treated); format: functional; procedure, shortened: as §2

## CC1CCN(c2ccccc2C(=O)c2ccc(Cl)cc2)CC1
[1]
  Proliferative response: 62.7
[2]
  Proliferative response: 15.5
[3]
  Proliferative response: 17.4
[4]
  Proliferative response: 92.7

## CCCCC1CCN(c2ccc(N)cc2C(=O)c2ccc(Cl)cc2)CC1
[1]
  Proliferative response: 289.2
[5]
  Differentiation: 6.4%
[6]
  Thylpositive cells/spleen: 2.05e+06 cells/spleen
[7]
  Proliferative response: 59.1
[8]
  Differentiation: 5.2%
[9]
  Restoration: 0.6%
[10]
  Differentiation: 3.8%
[11]
  Proliferative response: 78.4
[12]
  Thylpositive cells: 3.5%
[4]
  Proliferative response: 211.8
[13]
  Proliferative response: 81.7
[14]
  Restoration: 3.6%
[15]
  Differentiation: 4.2%
[16]
  Proliferative response: 51.3

## CC1CCN(c2ccc(N)cc2C(=O)c2ccc(Cl)cc2)CC1C (centres undefined)
[1]
  Proliferative response: 50.2
[17]
  Differentiation: 3%
[18]
  Differentiation: 8.8%
[19]
  Differentiation: 6.1%
[20]
  Proliferative response: 75.8
[21]
  Proliferative response: 67.3
[4]
  Proliferative response: 48.6
[22]
  Differentiation: 6.1%

## COc1ccc(C(=O)c2cc(N)ccc2N2CCC(C)CC2)cc1OC
[1]
  Proliferative response: 158.4
[23]
  Proliferative response: 48.8
[24]
  Proliferative response: 44.9
[4]
  Proliferative response: 137.4

## CC1CCN(c2ccc(N)cc2C(=O)c2ccccc2Cl)CC1
[1]
  Proliferative response: 165.5
[25]
  Proliferative response: 85.8
[4]
  Proliferative response: 150
[26]
  Proliferative response: 80

## CC1CCN(c2ccc(Cl)cc2C(=O)c2ccc(Cl)cc2)CC1
[1]
  Proliferative response: 68.7
[2]
  Proliferative response: 8.2
[3]
  Proliferative response: 14.6
[4]
  Proliferative response: 55.6

## Nc1ccc(N2CCC(c3ccccc3)CC2)c(C(=O)c2ccc(Cl)cc2)c1
[1]
  Proliferative response: 294.1
[6]
  Thylpositive cells/spleen: 3.2e+06 cells/spleen
[27]
  Differentiation: 3.8%
[28]
  Differentiation: 6.4%
[7]
  Proliferative response: 54.4
[9]
  Restoration: 7.4%
[11]
  Proliferative response: 95.7
[12]
  Thylpositive cells: 5.5%
[29]
  Differentiation: 5.2%
[4]
  Proliferative response: 263.2
[13]
  Proliferative response: 115.3
[14]
  Restoration: 12.5%
[30]
  Differentiation: 7%
[16]
  Proliferative response: 59.9

## H-CSDAAVDVSSEITVKDLKEKKEVVEEAE-OH [THYMOSIN]
[31]
  Differentiation: 21.9%
[32]
  Differentiation: 10.8%
[33]
  Differentiation: 6.3%
[34]
  Differentiation: 9.4%

## CC1CCCN(c2ccc(N)cc2C(=O)c2ccc(Cl)cc2)C1 (centres undefined)
[35]
  Differentiation: 5%
[1]
  Proliferative response: 141.6
[36]
  Differentiation: 5%
[37]
  Differentiation: 3.8%
[23]
  Proliferative response: 45
[38]
  Differentiation: 6.7%
[24]
  Proliferative response: 41.3
[4]
  Proliferative response: 124.4

From ChEMBL document CHEMBL1125686, “(Benzoylphenyl)piperidines: a new class of immunomodulators” (1991)
